Several values for one entry are separate records, joined by “and”; a condition that tells them apart may be missing. Equal values may be shown once.
Tested on: U2OS
Test: Multiplex assay against U2OS
Format: toxicity, cell-based
Conditions: human, number of replicates 2
Procedure, shortened: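 Live cells were stained at seeding with Hoechst33342, BioTracker Green Microtubule Cytoskeleton Dye, MitoTracker Red and Annexin V Alexa Fluor 680. Following compound addition, they were imaged on a CQ1 microscope at 37°C and 5% CO2 and gated by CellPathfinder machine learning into Hoechst high-intensity objects or normal cells, with normal cells split into healthy, pyknosed or fragmented nuclei and pyknosed cells into mitotic or apoptotic. Tubulin, mitochondrial-mass and membrane-permeability phenotypes are per cents of healthy-nucleus cells.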

[1] = 12 h, 0 µM, compound concentration 0 uM
[2] = 12 h, 1 µM, compound concentration 1 uM
[3] = 24 h, 0 µM, compound concentration 0 uM
[4] = 24 h, 1 µM, compound concentration 1 uM
[5] = 48 h, 0 µM, compound concentration 0 uM
[6] = 48 h, 1 µM, compound concentration 1 uM
[7] = 12 h, 10 µM, compound concentration 10 uM
[8] = 24 h, 10 µM, compound concentration 10 uM
[9] = 48 h, 10 µM, compound concentration 10 uM

COc1cc(C(N)=O)ccc1Nc1ncc2c(n1)N(CCC(C)C)[C@H](C)C(=O)N2C
Population Apoptotic (%) [1]: 42% and 75% | Population Healthy Nuclei (%) [1]: 45% and 69% | Population Hoechst High Intensity Objects (%) [1]: 0% | Population Membrane Permeable-Phenotype (%) [1]: 31% and 42% | Population Mitochondria Different-Phenotype (%) [1]: 15% and 27% | Population Mitotic Cells (%) [1]: 57% and 24% | Population Normal (%) [1]: 100% | Population Pyknosed Nuclei (%) [1]: 16% and 18% | Population Tubulin-Different-Phenotype (%) [1]: 78% and 56% | Population Apoptotic (%) [2]: 100% and 61% | Population Healthy Nuclei (%) [2]: 66% and 76% | Population Hoechst High Intensity Objects (%) [2]: 0% | Population Membrane Permeable-Phenotype (%) [2]: 7% and 1% | Population Normal (%) [2]: 100% | Population Pyknosed Nuclei (%) [2]: 4% and 14% | Population Tubulin-Different-Phenotype (%) [2]: 92% and 81% | Population Apoptotic (%) [3]: 100% and 89% | Population Fragmented Nuclei (%) [3]: 46% and 22% | Population Healthy Nuclei (%) [3]: 41% and 54% | Population Hoechst High Intensity Objects (%) [3]: 0% | Population Membrane Permeable-Phenotype (%) [3]: 76% and 33% | Population Mitochondria Different-Phenotype (%) [3]: 70% and 40% | Population Mitotic Cells (%) [3]: 0% and 10% | Population Normal (%) [3]: 100% | Population Pyknosed Nuclei (%) [3]: 12% and 23% | Population Tubulin-Different-Phenotype (%) [3]: 88% and 47% | Population Apoptotic (%) [4]: 66% and 94% | Population Healthy Nuclei (%) [4]: 32% and 73% | Population Hoechst High Intensity Objects (%) [4]: 0% | Population Normal (%) [4]: 100% | Population Pyknosed Nuclei (%) [4]: 12% and 8% | Population Tubulin-Different-Phenotype (%) [4]: 87% and 85% | Population Apoptotic (%) [5]: 75% and 95% | Population Fragmented Nuclei (%) [5]: 57% and 39% | Population Healthy Nuclei (%) [5]: 34% and 30% | Population Hoechst High Intensity Objects (%) [5]: 0% | Population Membrane Permeable-Phenotype (%) [5]: 82% and 72% | Population Mitochondria Different-Phenotype (%) [5]: 70% | Population Normal (%) [5]: 100% | Population Tubulin-Different-Phenotype (%) [5]: 76% and 82% | Population Apoptotic (%) [6]: 100% and 84% | Population Fragmented Nuclei (%) [6]: 61% and 25% | Population Hoechst High Intensity Objects (%) [6]: 0% | Population Mitotic Cells (%) [6]: 0% and 15% | Population Normal (%) [6]: 100% | Population Pyknosed Nuclei (%) [6]: 17% and 12% | Population Tubulin-Different-Phenotype (%) [6]: 100% and 93%

NC(=O)c1ccc(-c2nc(-c3ccc4c(c3)OCCO4)c(-c3ccccn3)[nH]2)cc1
Population Apoptotic (%) [2]: 40% and 85% | Population Fragmented Nuclei (%) [2]: 1% and 4% | Population Healthy Nuclei (%) [2]: 88% and 86% | Population Hoechst High Intensity Objects (%) [2]: 1% and 0% | Population Membrane Permeable-Phenotype (%) [2]: 4% and 1% | Population Mitochondria Different-Phenotype (%) [2]: 0% and 1% | Population Normal (%) [2]: 98% and 100% | Population Pyknosed Nuclei (%) [2]: 9% | Population Tubulin-Different-Phenotype (%) [2]: 53% and 86% | Total Cell Count [2]: 54 and 150 | Population Apoptotic (%) [7]: 46% and 33% | Population Healthy Nuclei (%) [7]: 78% and 63% | Population Hoechst High Intensity Objects (%) [7]: 0% | Population Membrane Permeable-Phenotype (%) [7]: 4% and 0% | Population Mitochondria Different-Phenotype (%) [7]: 3% and 0% | Population Mitotic Cells (%) [7]: 53% and 66% | Population Normal (%) [7]: 100% | Population Pyknosed Nuclei (%) [7]: 14% and 8% | Population Tubulin-Different-Phenotype (%) [7]: 62% and 39% | Population Apoptotic (%) [4]: 54% and 64% | Population Fragmented Nuclei (%) [4]: 2% and 1% | Population Healthy Nuclei (%) [4]: 84% and 92% | Population Hoechst High Intensity Objects (%) [4]: 0% | Population Membrane Permeable-Phenotype (%) [4]: 1% | Population Mitochondria Different-Phenotype (%) [4]: 0% | Population Mitotic Cells (%) [4]: 45% and 35% | Population Normal (%) [4]: 100% | Population Pyknosed Nuclei (%) [4]: 13% and 6% | Population Tubulin-Different-Phenotype (%) [4]: 56% and 92% | Total Cell Count [4]: 84 and 214 | Population Healthy Nuclei (%) [8]: 86% and 65% | Population Hoechst High Intensity Objects (%) [8]: 0% | Population Membrane Permeable-Phenotype (%) [8]: 3% and 0% | Population Mitochondria Different-Phenotype (%) [8]: 4% and 3% | Population Normal (%) [8]: 99% and 100% | Population Pyknosed Nuclei (%) [8]: 9% and 2% | Population Tubulin-Different-Phenotype (%) [8]: 59% and 48% | Population Apoptotic (%) [6]: 52% and 74% | Population Fragmented Nuclei (%) [6]: 6% and 3% | Population Healthy Nuclei (%) [6]: 82% and 90% | Population Hoechst High Intensity Objects (%) [6]: 0% | Population Membrane Permeable-Phenotype (%) [6]: 0% and 1% | Population Mitochondria Different-Phenotype (%) [6]: 0% | Population Mitotic Cells (%) [6]: 47% and 25% | Population Normal (%) [6]: 100% | Population Pyknosed Nuclei (%) [6]: 10% and 6% | Population Tubulin-Different-Phenotype (%) [6]: 62% and 95% | Population Apoptotic (%) [9]: 77% and 78% | Population Fragmented Nuclei (%) [9]: 21% and 7% | Population Healthy Nuclei (%) [9]: 66% and 78% | Population Hoechst High Intensity Objects (%) [9]: 0% | Population Membrane Permeable-Phenotype (%) [9]: 8% and 3% | Population Mitochondria Different-Phenotype (%) [9]: 4% and 2% | Population Mitotic Cells (%) [9]: 22% and 21% | Population Normal (%) [9]: 100% | Population Pyknosed Nuclei (%) [9]: 12% and 14% | Population Tubulin-Different-Phenotype (%) [9]: 61% and 67%

CC(C)c1cc(-c2ccc(F)c3ccccc23)nc(N)n1
Population Apoptotic (%) [2]: 35% and 50% | Population Fragmented Nuclei (%) [2]: 2% and 12% | Population Healthy Nuclei (%) [2]: 88% and 81% | Population Hoechst High Intensity Objects (%) [2]: 0% | Population Membrane Permeable-Phenotype (%) [2]: 1% and 7% | Population Mitochondria Different-Phenotype (%) [2]: 0% | Population Mitotic Cells (%) [2]: 65% and 50% | Population Normal (%) [2]: 100% | Population Pyknosed Nuclei (%) [2]: 8% and 6% | Population Tubulin-Different-Phenotype (%) [2]: 88% and 44% | Population Apoptotic (%) [7]: 66% and 52% | Population Healthy Nuclei (%) [7]: 52% and 84% | Population Hoechst High Intensity Objects (%) [7]: 0% | Population Mitotic Cells (%) [7]: 33% and 48% | Population Normal (%) [7]: 100% | Population Pyknosed Nuclei (%) [7]: 15% and 10% | Population Tubulin-Different-Phenotype (%) [7]: 80% and 71% | Population Fragmented Nuclei (%) [4]: 3% and 8% | Population Healthy Nuclei (%) [4]: 86% and 82% | Population Hoechst High Intensity Objects (%) [4]: 0% | Population Membrane Permeable-Phenotype (%) [4]: 0% and 7% | Population Mitochondria Different-Phenotype (%) [4]: 0% | Population Mitotic Cells (%) [4]: 47% and 100% | Population Normal (%) [4]: 100% | Population Pyknosed Nuclei (%) [4]: 9% and 10% | Population Tubulin-Different-Phenotype (%) [4]: 89% and 41% | Population Apoptotic (%) [8]: 100% and 65% | Population Healthy Nuclei (%) [8]: 58% and 86% | Population Hoechst High Intensity Objects (%) [8]: 0% | Population Membrane Permeable-Phenotype (%) [8]: 11% and 3% | Population Mitochondria Different-Phenotype (%) [8]: 11% and 1% | Population Normal (%) [8]: 100% | Population Pyknosed Nuclei (%) [8]: 6% and 8% | Population Tubulin-Different-Phenotype (%) [8]: 55% and 72% | Population Fragmented Nuclei (%) [6]: 13% and 3% | Population Healthy Nuclei (%) [6]: 83% and 90% | Population Hoechst High Intensity Objects (%) [6]: 0% | Population Membrane Permeable-Phenotype (%) [6]: 1% and 2% | Population Mitochondria Different-Phenotype (%) [6]: 1% and 0% | Population Mitotic Cells (%) [6]: 100% and 60% | Population Normal (%) [6]: 100% | Population Pyknosed Nuclei (%) [6]: 2% and 6% | Population Tubulin-Different-Phenotype (%) [6]: 57% and 93% | Population Apoptotic (%) [9]: 83% and 59% | Population Healthy Nuclei (%) [9]: 62% and 90% | Population Hoechst High Intensity Objects (%) [9]: 0% | Population Mitotic Cells (%) [9]: 16% and 40% | Population Normal (%) [9]: 100% | Population Tubulin-Different-Phenotype (%) [9]: 60% and 84%

Cc1ccc2c(N)c(C(=O)NC3CCc4cc(N5CC6CCC(C5)N6)ccc4C3)sc2n1.O=CO (centres undefined)
Population Apoptotic (%) [2]: 100% and 51% | Population Fragmented Nuclei (%) [2]: 11% and 6% | Population Healthy Nuclei (%) [2]: 70% and 76% | Population Hoechst High Intensity Objects (%) [2]: 0% | Population Membrane Permeable-Phenotype (%) [2]: 16% and 7% | Population Normal (%) [2]: 100% | Population Pyknosed Nuclei (%) [2]: 17% and 16% | Population Tubulin-Different-Phenotype (%) [2]: 19% and 25% | Population Apoptotic (%) [7]: 36% and 24% | Population Healthy Nuclei (%) [7]: 22% and 29% | Population Hoechst High Intensity Objects (%) [7]: 3% and 12% | Population Membrane Permeable-Phenotype (%) [7]: 16% and 11% | Population Mitochondria Different-Phenotype (%) [7]: 50% and 51% | Population Mitotic Cells (%) [7]: 63% and 75% | Population Normal (%) [7]: 96% and 87% | Population Pyknosed Nuclei (%) [7]: 35% and 56% | Population Tubulin-Different-Phenotype (%) [7]: 50% | Population Apoptotic (%) [4]: 69% and 75% | Population Fragmented Nuclei (%) [4]: 4% and 5% | Population Healthy Nuclei (%) [4]: 69% and 77% | Population Hoechst High Intensity Objects (%) [4]: 0% | Population Membrane Permeable-Phenotype (%) [4]: 17% and 6% | Population Mitotic Cells (%) [4]: 30% and 24% | Population Normal (%) [4]: 100% | Population Pyknosed Nuclei (%) [4]: 26% and 16% | Population Tubulin-Different-Phenotype (%) [4]: 26% and 23% | Population Apoptotic (%) [8]: 56% | Population Healthy Nuclei (%) [8]: 19% and 22% | Population Hoechst High Intensity Objects (%) [8]: 8% and 11% | Population Mitochondria Different-Phenotype (%) [8]: 75% and 69% | Population Mitotic Cells (%) [8]: 43% | Population Normal (%) [8]: 91% and 88% | Population Pyknosed Nuclei (%) [8]: 39% and 64% | Population Tubulin-Different-Phenotype (%) [8]: 50% and 60% | Population Apoptotic (%) [6]: 80% and 88% | Population Fragmented Nuclei (%) [6]: 7% and 5% | Population Healthy Nuclei (%) [6]: 49% and 66% | Population Hoechst High Intensity Objects (%) [6]: 0% | Population Membrane Permeable-Phenotype (%) [6]: 14% and 19% | Population Mitochondria Different-Phenotype (%) [6]: 25% and 53% | Population Mitotic Cells (%) [6]: 20% and 11% | Population Normal (%) [6]: 100% | Population Pyknosed Nuclei (%) [6]: 43% and 28% | Population Tubulin-Different-Phenotype (%) [6]: 21% and 40% | Population Apoptotic (%) [9]: 53% and 87% | Population Healthy Nuclei (%) [9]: 31% and 12% | Population Membrane Permeable-Phenotype (%) [9]: 53% and 57% | Population Mitochondria Different-Phenotype (%) [9]: 84% | Population Normal (%) [9]: 95% and 83% | Population Pyknosed Nuclei (%) [9]: 36% and 80% | Population Tubulin-Different-Phenotype (%) [9]: 100% and 73%
